Results taken from ChEMBL document CHEMBL1158492, “Triazole inhibitors of Cryptosporidium parvum inosine 5'-monophosphate dehydrogenase” (J Med Chem, 2009).

Experiments:
[1] = target: T1, Inosine-5'-monophosphate dehydrogenase (Cryptosporidium parvum, UniProt Q8T6T2); test: Inhibition of Cryptosporidium parvum recombinant IMPDH expressed in Escherichia coli TX685 assessed as NADH production by fluorescence assay in absence of 0.05% fatty acid free bovine serum albumin
T1 sequence (Q8T6T2 whole entry): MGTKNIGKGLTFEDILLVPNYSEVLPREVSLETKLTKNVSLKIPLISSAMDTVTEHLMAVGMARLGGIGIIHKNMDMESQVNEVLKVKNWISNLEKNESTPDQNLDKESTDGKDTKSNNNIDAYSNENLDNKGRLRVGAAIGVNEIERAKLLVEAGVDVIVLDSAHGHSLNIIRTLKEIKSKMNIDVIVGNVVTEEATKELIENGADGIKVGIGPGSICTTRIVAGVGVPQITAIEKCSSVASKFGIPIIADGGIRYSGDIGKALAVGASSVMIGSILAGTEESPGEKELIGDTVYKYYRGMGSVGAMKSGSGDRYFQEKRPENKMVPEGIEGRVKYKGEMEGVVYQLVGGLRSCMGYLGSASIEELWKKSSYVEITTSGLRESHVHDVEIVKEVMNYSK
How it was run: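 Enzyme (10 nM) pre-incubated with inhibitor 5 min at room temperature before adding substrates (150 μM IMP, 300 μM NAD). Inhibitor range 25 pM–5 μM. NADH read by fluorescence. Initial velocities averaged over quadruplicates. IC50 from vi/vo, mean ± SD of three independent determinations.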

[2] = target: T2, Inosine-5'-monophosphate dehydrogenase 2 (Homo sapiens, UniProt P12268); test: Inhibition of human recombinant IMPDH2 expressed in Escherichia coli guaB assessed as NADH production at 5 uM by fluorescence assay
[3] = target: T1, Inosine-5'-monophosphate dehydrogenase; test: Inhibition of Cryptosporidium parvum recombinant IMPDH expressed in Escherichia coli TX685 assessed as NADH production by fluorescence assay in presence of 0.05% fatty acid free bovine serum albumin
How it was run: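 Same IMP→XMP fluorescence (NADH) assay, with 0.05% fatty acid free BSA added. Conditions: 10 nM enzyme, 5 min room-temperature pre-incubation with inhibitor, then 150 μM IMP and 300 μM NAD. IC50 from three independent experiments, mean ± SD.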

[4] = target: T3, Inosine-5'-monophosphate dehydrogenase (Cryptosporidium parvum) (UniProt Q8T6T2); test: Ratio of campaign IC50 to compound IC50 for Cryptosporidium parvum recombinant IMPDH expressed in Escherichia coli TX685 in absence of 0.05% fatty acid free bovine serum albumin
T3 sequence (whole entry): T1 sequence (Q8T6T2 whole entry)

[5] = target: T2, Inosine-5'-monophosphate dehydrogenase 2; test: Inhibition of human recombinant IMPDH2 expressed in Escherichia coli guaB assessed as NADH production by fluorescence assay
[6] = target: T1, Inosine-5'-monophosphate dehydrogenase; test: Inhibition of Cryptosporidium parvum recombinant IMPDH expressed in Escherichia coli guaB assessed as NADH production by fluorescence assay
How it was run: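 E. coli-expressed CpIMPDH at 10 nM, preincubated with inhibitor (25 pM - 5 μM) for 5 min at room temperature before adding 150 μM IMP and 300 μM NAD. NADH read by fluorescence from initial velocities, in quadruplicate. IC50 ± SD from three independent runs, some also with 0.05% fatty-acid-free BSA.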

O=C(Nc1ccc(Cl)cc1)C(Oc1cccc2ccccc12)C1CC1 (configuration not stated)
IC50 [1]: > 5000 nM
inhibition [2]: < 10%

C[C@H](Oc1ccnc2ccccc12)c1cn(-c2ccc(C#N)c(Cl)c2)nn1
IC50 [1]: 600 nM
IC50 [3]: 2300 nM
inhibition [2]: < 10%

CC(Oc1ccnc2ccccc12)c1cn(-c2ccc(Cl)c(Cl)c2)nn1 (configuration not stated)
IC50 [1]: 20 nM
IC50 [3]: 700 nM
inhibition [2]: < 10%

CC(Oc1ccnc2ccccc12)C(=O)Nc1ccc(Cl)cc1 (configuration not stated)
IC50 [1]: 660 nM
IC50 [3]: 860 nM
inhibition [2]: < 10%

CC(Oc1ccnc2ccccc12)c1cn(-c2ccc(C#N)cc2)nn1 (configuration not stated)
IC50 [1]: 140 nM
IC50 [3]: 340 nM
inhibition [2]: < 10%

C[C@@H](Oc1cccc2ncccc12)c1cn(-c2ccc(Cl)cc2)nn1
IC50 [1]: 9 nM
IC50 [3]: 30 nM
inhibition [2]: < 10%

CC(Oc1ccc(Cl)c2ccccc12)c1cn(-c2ccc(Cl)cc2)nn1 (configuration not stated)
IC50 [1]: 87 nM
IC50 [3]: 3900 nM
inhibition [2]: < 10%

CC(Oc1cccc2ccccc12)c1cn(-c2ccccc2Cl)nn1 (configuration not stated)
IC50 [1]: > 5000 nM
inhibition [2]: < 10%

CC(Oc1cc[n+]([O-])c2ccccc12)c1cn(-c2ccc(Cl)cc2)nn1 (configuration not stated)
IC50 [1]: 29 nM
IC50 [3]: 50 nM
inhibition [2]: < 10%

C[C@@H](Oc1ccnc2ccccc12)c1cn(-c2ccc(C#N)c(Cl)c2)nn1
IC50 [1]: 31 nM
IC50 [3]: 1100 nM
inhibition [2]: < 10%

O=C(Nc1ccc(Cl)cc1)C(Oc1cccc2ccccc12)c1ccccc1 (configuration not stated)
IC50 [1]: > 5000 nM
inhibition [2]: < 10%

C[C@@H](Oc1cccc2c1ccc[n+]2[O-])c1cn(-c2ccc(Cl)cc2)nn1
IC50 [1]: 24 nM
IC50 [3]: 52 nM
inhibition [2]: < 10%

CC(Oc1cccc2ccccc12)C(=O)Nc1ccc(Cl)cc1 (configuration not stated)
IC50 [1]: 1060 nM
Ratio IC50 [4]: 3
IC50 [3]: 1640 nM
inhibition [2]: < 10%

CC(C)C(Oc1cccc2ccccc12)C(=O)Nc1ccc(Cl)cc1 (configuration not stated)
IC50 [1]: 710 nM
IC50 [3]: 830 nM
inhibition [2]: < 10%

C[C@@H](Oc1ccnc2ccccc12)c1cn(-c2ccc(Cl)c(Cl)c2)nn1
IC50 [1]: 9 nM
IC50 [3]: 650 nM
inhibition [2]: < 10%

CC(C)C(Oc1cccc2ccccc12)c1cn(-c2ccc(Cl)cc2)nn1 (configuration not stated)
IC50 [1]: > 5000 nM
inhibition [2]: < 10%

CC(Oc1cc[n+]([O-])c2ccccc12)c1cn(-c2ccc(Cl)c(Cl)c2)nn1 (configuration not stated)
IC50 [1]: 18 nM
IC50 [3]: 42 nM
inhibition [2]: < 10%

Clc1ccc(-n2cc(COc3ccnc4ccccc34)nn2)cc1
IC50 [1]: 440 nM
IC50 [3]: 480 nM
inhibition [2]: < 10%

C[C@H](Oc1ccnc2ccccc12)c1cn(-c2ccc(Cl)c(Cl)c2)nn1
IC50 [1]: 130 nM
IC50 [3]: 880 nM
inhibition [2]: < 10%

CC(Oc1cccc2ccccc12)c1cn(-c2ccc(Cl)cc2)nn1 (configuration not stated)
IC50 [1]: 130 nM
IC50 [3]: 780 nM
inhibition [2]: < 10%

CC(Oc1ccnc2ccccc12)c1cn(-c2ccc(Cl)cc2)nn1 (configuration not stated)
IC50 [1]: 24 nM
IC50 [3]: 230 nM
inhibition [2]: < 10%

CC(Oc1ccnc2ccccc12)c1cn(-c2ccc(C#N)c(Cl)c2)nn1 (configuration not stated)
IC50 [1]: 40 nM
IC50 [3]: 1400 nM
inhibition [2]: < 10%

C[C@@H](Oc1cc[n+]([O-])c2ccccc12)c1cn(-c2ccc(Cl)cc2)nn1
IC50 [1]: 13 nM
IC50 [3]: 50 nM
inhibition [2]: < 10%

CC(Oc1cccc2c1ccc[n+]2[O-])c1cn(-c2ccc(Cl)cc2)nn1 (configuration not stated)
IC50 [1]: 44 nM
IC50 [3]: 59 nM
inhibition [2]: < 10%

CC(Oc1ccccc1)C(=O)Nc1ccc(Cl)cc1 (configuration not stated)
IC50 [5]: > 50000 nM
IC50 [1]: 3300 nM
EC50 [6]: 3300 nM
